In article PMC5407101 (Pharmacognosy Magazine, 2017):

Tests used:
Format in all cases: in vitro ADME
[1] = system: UDP-glucuronosyltransferases (UGTs) in rat liver microsomes; assay: Kinetic analysis for 4-MU glucuronidation in RLM
Method in brief: (§1)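 Microsomes from livers or kidneys of untreated male Sprague-Dawley rats. Protein was 0.1 mg mL–1 (RLM) or 0.125 mg mL–1 (RKM), pre-treated on ice for 5 min with Triton X-100 (0.1 μL mg–1 RLM; 0.2 μL mg–1 RKM), in Tris-HCl pH 7.4 with MgCl2. 4-MU ranged 0-10 mM. After 5 min at 37°C, UDPGA started the 15-min reaction, stopped with TCA. 4-MUG was measured by C18 HPLC-UV at 316 nm. Km and Vmax came from a Michaelis-Menten fit.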

[2] = system: UDP-glucuronosyltransferases (UGTs) in rat kidneys microsomes; assay: Kinetic analysis for 4-MU glucuronidation in RKM
Method in brief: as §1

[3] = system: UDP-glucuronosyltransferases (UGTs) in rat liver microsomes; assay: Inhibition of 4-MU glucuronidation assay in RLM; conditions: for fold more potent inhibition of 4-MU glucuronidation with RLM than with RKM: ratio of IC50 RKM/RLM
[4] = system: UDP-glucuronosyltransferases (UGTs) in rat kidneys microsomes; assay: Kinetic analysis for p-NP glucuronidation in RKM
Method in brief: (§2)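 RLM or RKM (5 mg mL–1) was pre-treated on ice for 5 min with Triton X-100 (0.25 v/v % RLM; 0.125 v/v % RKM). Incubation was in Tris-HCl pH 7.4 with MgCl2, at seven p-NP levels (0-3,000 µM), started with UDPGA, 37°C for 30 min. The reaction was stopped with TCA and alkalinised with NaOH, and read at 405 nm. Glucuronidated p-NP was taken as blank minus unreacted, per protein and time. Km and Vmax came from a Michaelis-Menten fit.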

[5] = system: UDP-glucuronosyltransferases (UGTs) in rat liver microsomes; assay: Kinetic analysis for p-NP glucuronidation in RLM
Method in brief: as §2

[6] = read-out: Km of p-NP glucuronidation, Michaelis-Menten

## Cc1cc(=O)oc2cc(O)ccc12 [4-MU, 4-methylumbelliferone]
[1]; Michaelis-Menten, no inhibitor
  Vmax of 4-MU glucuronidation: 27.87 ± 1.08 nmol min^–1 mg^–1
[1]; read-out: Km of 4-MU glucuronidation, Michaelis-Menten, no inhibitor
  Km: 104 ± 20 µM
[2]; Michaelis-Menten
  Vmax of 4-MU glucuronidation: 12.01 ± 0.12 nmol min^–1 mg^–1
[2]; read-out: Km of 4-MU glucuronidation, Michaelis-Menten
  Km: 101 ± 6 µM

## COc1cc(C=O)cc(OC)c1O [Syringaldehyde]
[3]; RLM
  fold higher IC50 in comparison with vanillin, 4-MU UGT inhibition: 120 fold
[3]
  fold more potent inhibition of 4-MU glucuronidation with RLM than with RKM: 1.2 fold

## COc1cc(C=O)ccc1O [Vanillin]
[3]
  fold more potent inhibition of 4-MU glucuronidation with RLM than with RKM: 2.6 fold

## O=[N+]([O-])c1ccc(O)cc1 [p-NP, p-nitrophenol]
[4]; Michaelis-Menten
  Vmax of p-NP glucuronidation: 9.320 ± 1.11 nmol min^–1 mg^–1
[4]; [6]
  Km: 857 ± 68.3 µM
[5]; Michaelis-Menten
  Vmax of p-NP glucuronidation: 43.04 ± 1.64 nmol min^–1 mg^–1
[5]; [6]
  Km: 860 ± 86.8 µM
